KCNK3 inh = human KCNK3 channel inhibition, primary screen; O14649; CHO-KCNK3 thallium flux, FluxOR fluorescence; hits give low values; B-score at 10 µM; 340,000 compounds, 0.84% hits; AID 602410;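 active means B-score under library mean minus 4 SD, starting fluorescence ratio at most library mean plus 5 SD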;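 further: more negative B-score means stronger inhibition of thallium flux through KCNK3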
KCNQ1 pot = human KCNQ1 channel potentiation or activation; B-score at 10 µM; 310,000 compounds, 0.35% hits; CHO-K1 KCNQ1, thallium flux FluxOR fluorescence; hits give high values; AID 2648;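 active means fluorescence ratio B-score, a plate-corrected score, at least three library SD, with initial intensity B-score within 5 SD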
Target sequence (P51787 whole entry, looked up): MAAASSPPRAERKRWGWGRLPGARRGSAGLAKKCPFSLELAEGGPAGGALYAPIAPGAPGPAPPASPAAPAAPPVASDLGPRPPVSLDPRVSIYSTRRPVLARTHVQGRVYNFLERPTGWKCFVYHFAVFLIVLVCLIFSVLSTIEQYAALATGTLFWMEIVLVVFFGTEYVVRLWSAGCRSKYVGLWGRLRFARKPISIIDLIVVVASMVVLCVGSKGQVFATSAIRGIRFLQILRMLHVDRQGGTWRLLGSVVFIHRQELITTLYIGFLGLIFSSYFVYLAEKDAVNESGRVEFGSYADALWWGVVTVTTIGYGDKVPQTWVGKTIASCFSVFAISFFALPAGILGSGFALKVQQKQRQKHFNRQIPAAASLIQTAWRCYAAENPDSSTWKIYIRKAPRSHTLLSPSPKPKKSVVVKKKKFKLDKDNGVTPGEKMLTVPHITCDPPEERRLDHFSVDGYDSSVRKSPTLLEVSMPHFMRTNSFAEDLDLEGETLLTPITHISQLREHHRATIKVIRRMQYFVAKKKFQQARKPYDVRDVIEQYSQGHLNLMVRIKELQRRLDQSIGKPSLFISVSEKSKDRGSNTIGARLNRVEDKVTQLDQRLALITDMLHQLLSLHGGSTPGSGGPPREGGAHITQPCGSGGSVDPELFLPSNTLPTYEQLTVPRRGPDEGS
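assay system = KCNQ1-transfected CHO-K1 cells | medium = assay buffer with matched DMSO | probe or stimulus = depolarizing K+/Tl+ stimulus, K2SO4 and Tl2SO4 each 12.5 mM in 5x stock | dosing = single dose | incubation = dye 90 min, compound 20 min, room temperature | detection = kinetic FluxOR fluorescence, 10 s baseline plus 110 s post-stimulus | evaluation = ratio B score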
KCNQ1 block = blocks the human KCNQ1 potassium channel. B-score at 10 µM. CHO-K1 KCNQ1, FluxOR thallium flux fluorescence; hits give high values. 310,000 compounds, 1.3% hits;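 active means compounds whose thallium flux B-score, printed positive for inhibition, exceeds three library SD while starting fluorescence stays within three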;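 further: channel opened by potassium depolarization with thallium stimulus after 20 min compound exposure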
hERG rescue = hERG (human) protection from proarrhythmic block; Q12809; CHO-hERG, FluxOR thallium flux, dofetilide IC70 present; activation (rescue from dofetilide block), less the hit threshold, % at 10 µM; 310,000 compounds, 0.51% hits;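 active means activation above the mean of controls blocked by dofetilide plus 5 SD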;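 further: thallium influx through hERG after potassium depolarization seen as dye fluorescence rise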
KCNK9 block = human KCNK9 channel inhibition | B-score at 10 µM | 310,000 compounds, 1.2% hits | AID 488922 | Q9NPC2 | HEK293 KCNK9, FluxOR thallium flux fluorescence; hits give low values;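 active means ratio B-score over 3 SD below the library mean, with starting fluorescence within 5 SD of its mean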;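 further: negative B-score means less thallium flux so channel inhibition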
Kir21 inh = blocks the mouse Kir2.1 inward-rectifier potassium channel. AID 1672. P35561. HEK293-Kir2.1, FluxOR thallium flux fluorescence; hits give low values. 310,000 compounds, 0.85% hits. B-score at 10 µM;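 active means fluorescence ratio B-score at or below minus 3 SD of library scores, with starting-brightness B-score within 2 SD, cut at about -4.2 in these data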;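 further: channel flux triggered by added potassium and thallium sulfate stimulus; B-score of peak minus minimum fluorescence over baseline after thallium stimulus; more negative B-score means stronger Kir2.1 block with less thallium influx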
KCNK9 block conf = human KCNK9 inhibitor confirmation; HEK293 KCNK9 cells, FluxOR thallium flux fluorescence; 4,900 compounds, 43% hits; shares compounds with KCNK9 block; inhibition, % at 10 µM;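 active means thallium signal inhibited by more than 5 SD of the compound-free buffer control wells, on both duplicate plates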
Kir2-1 spec = mouse Kir2.1 off-target activity of KCNK9 modulators; 4,900 compounds, 4% hits; inhibition, % at 10 µM; AID 492993; Kir2.1 cells, FluxOR thallium flux fluorescence; shares compounds with KCNK9 block;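 active means thallium signal drop more than 5 SD beyond the mean of the no-compound control wells, seen in both duplicate plates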;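 further: signal is fluorescence rise after thallium addition divided by baseline fluorescence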
HEK293 Tl ctr = non-induced cell nonspecific activity of KCNK9 modulators. shares compounds with KCNK9 block. non-induced KCNK9-HEK293, FluxOR thallium flux. inhibition, % at 10 µM. 4,900 compounds, 40% hits. AID 492997;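 active means thallium signal drop beyond 5 SD of the untreated control mean, on both duplicate plates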
KCNK3 confirm = human KCNK3 channel inhibition, confirmation assay; shares compounds with KCNK3 inh; CHO-KCNK3 thallium flux, FluxOR fluorescence; 0% buffer, 100% carvedilol maximal block; ratio percent of control, % at 10 µM; 2,400 compounds, 99% hits; AID 651638;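 active means ratio percent of control, averaged over triplicates, above buffer control mean plus 5 SD, cut at about 64% in these data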;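 further: ratio is the fluorescence rise from min to max over baseline after thallium stimulus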
KCNK3 uninduced = activity in cells without induced KCNK3 expression | thallium flux ratio (lower = more inhibition) at 10 µM | shares compounds with KCNK3 inh | 2,400 compounds, 40% hits | non-induced KCNK3 parental cells, FluxOR thallium flux; hits give low values | AID 651747;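 active means thallium flux ratio, averaged over three wells, more than 5 SD below the buffer control mean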;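 further: host cells are CHO cells without KCNK3 induction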
Each line names hits and unclear results; the compound was inactive in the other large screens (follow-up assays come after a bar, where shown). This is a sample that favours compounds with a hit; in the whole collection about 3.7% have one here.

COC(=O)COc1ccc(Cl)cc1C1Nc2ccccc2C(=O)N1c1ccc(OC)cc1 (stereo not drawn)	KCNK9 block -8 | KCNK3 confirm 122 | KCNK3 uninduced 0.16
CCCCN(CCCC)CC(O)COc1ccccc1C(=O)Nc1ccccc1 (stereo not drawn)	KCNK3 inh -10, KCNK9 block -11 | KCNK9 block conf 50% | Kir2-1 spec inactive | HEK293 Tl ctr 40% | KCNK3 confirm 112 | KCNK3 uninduced inactive
O=C(C/C=N/OCc1ccc(Cl)cc1Cl)c1ccc(Cl)cc1	KCNK3 inh -9, KCNK9 block -15 | KCNK9 block conf 43% | Kir2-1 spec inactive | HEK293 Tl ctr 43% | KCNK3 confirm 93 | KCNK3 uninduced 0.15
Cc1sc(NC(=O)c2ccco2)c(CN2CCN(c3ccccc3)CC2)c1C	KCNK9 block -9.9 | KCNK9 block conf 35% | Kir2-1 spec inactive | HEK293 Tl ctr 35% | KCNK3 confirm 113 | KCNK3 uninduced inactive
O=c1ccc(C(F)(F)F)cn1Cc1cc(=O)n2ccsc2n1	none
CC(C)(C)OC(=O)N(Cc1ccccc1)Cc1ccccc1OCc1cccc(NC(=O)c2ccccc2)c1	none (no result: KCNQ1 pot, KCNQ1 block, hERG rescue, KCNK9 block, Kir21 inh)
Cc1cccn2cc(-c3cccc(NC(=O)c4cccs4)c3)nc12	KCNK3 inh -12, KCNK9 block -10 | KCNK9 block conf 40% | Kir2-1 spec inactive | HEK293 Tl ctr inactive | KCNK3 confirm 121 | KCNK3 uninduced inactive
Cc1ccccc1NC(=O)CN1C(=O)S/C(=C\c2cccn2-c2cccc(C(=O)O)c2)C1=O	none
COc1ccccc1C(c1nnnn1C(C)(C)C)N1CCCCCC1 (stereo not drawn)	KCNK9 block -8.9 | KCNK9 block conf 30% | Kir2-1 spec inactive | HEK293 Tl ctr 28%
CCCCC(CC)C(=O)Oc1ccc(O)c(C(C)(C)C)c1 (stereo not drawn)	KCNK3 inh -12, KCNK9 block -16 | KCNK9 block conf 74% | Kir2-1 spec inactive | HEK293 Tl ctr 31% | KCNK3 confirm 79 | KCNK3 uninduced inactive
COc1ccc(CCNC(=O)C2CCN(C(=O)c3ccc([N+](=O)[O-])cc3)CC2)cc1	none
Cc1cccc(OCCOC(=O)c2c(-c3ccccc3)noc2C)c1	KCNK3 inh -13.2 | KCNK3 confirm 108.0 | KCNK3 uninduced inactive
Cc1cc(Br)ccc1NC(=O)CN(C)Cc1cccs1	KCNK3 inh -9, KCNK9 block -12 | KCNK9 block conf 43% | Kir2-1 spec inactive | HEK293 Tl ctr 28% | KCNK3 confirm 100 | KCNK3 uninduced inactive
COc1ccc(C2C(C(=O)c3ccco3)=C(O)C(=O)N2c2nnc(C)s2)cc1 (stereo not drawn)	none
COc1cc(Nc2nc3ccccc3nc2NS(=O)(=O)c2ccc([N+](=O)[O-])cc2)cc(OC)c1OC	KCNK3 inh -12, KCNQ1 block 10 | KCNK3 confirm 129 | KCNK3 uninduced 0.12
Cc1cc(O)c(C(C)C)cc1N=Cc1ccc(N(C)C)cc1	none (no result: KCNQ1 pot, KCNQ1 block, hERG rescue, KCNK9 block, Kir21 inh)
CC(Sc1nnc(CC(=O)Nc2ccccc2F)n1C)C(=O)Nc1nccs1 (stereo not drawn)	none
Cn1nc(-c2ccccc2)c(C#N)c1Sc1cccc(Cl)c1	KCNK3 inh -9.1, KCNK9 block -11 | KCNK9 block conf 55% | Kir2-1 spec inactive | HEK293 Tl ctr 52% | KCNK3 confirm 113 | KCNK3 uninduced 0.15
Cc1ccc(S(=O)(=O)n2nc(OC(=O)c3cccc(F)c3)cc2N)cc1	none
CN(C(=O)c1ccc(NC(=O)Cc2cccc(NC(=O)C3CCN(C(=O)C4CCCC4)CC3)c2)cc1)C1CCCC1	none (no result: KCNQ1 pot, KCNQ1 block, hERG rescue, KCNK9 block, Kir21 inh)
Cc1ccc(S(=O)(=O)N2CCNC(=O)CC2)cc1	none
COc1ccc(OC)c(NC(=O)CN(Cc2ccc(F)cc2)C2CCCCC2)c1	KCNK3 inh -8.8, KCNK9 block -14 | KCNK9 block conf 69% | Kir2-1 spec inactive | HEK293 Tl ctr 48% | KCNK3 confirm 56 | KCNK3 uninduced 0.12
CCc1ccc(-c2cc(C)no2)cc1S(=O)(=O)N1CCOc2ccccc21	KCNK3 inh -15, KCNK9 block -12 | KCNK9 block conf 38% | Kir2-1 spec inactive | HEK293 Tl ctr 42% | KCNK3 confirm 125 | KCNK3 uninduced 0.14
CCOc1ccc(S(=O)(=O)N2CCC(C(=O)NC3CC3)CC2)cc1C	none
O=C(NC1CC(=O)N(c2cccc(F)c2)C1)C(=O)c1c[nH]c2ccccc12 (stereo not drawn)	none
CC(C)=N/N=C1/NC(=O)C(c2ccc(Cl)cc2)S1 (stereo not drawn)	none (no result: KCNQ1 pot, KCNQ1 block, hERG rescue, KCNK9 block, Kir21 inh)
CC(C)C[C@H](NC(=O)C1CC(=O)N(c2ccc3c(c2)OCO3)C1)C(=O)NC1CCCCC1 (stereo partly drawn)	none
COc1ccc(OC)c(CCNC(=O)c2cccc(NC(=O)C3=C(C)OCCS3)c2)c1	KCNK3 inh -11, KCNK9 block -8.16 | KCNK9 block conf 37.5% | Kir2-1 spec inactive | HEK293 Tl ctr inactive | KCNK3 confirm 97.0 | KCNK3 uninduced inactive
CCC1CCCCN1S(=O)(=O)c1ccc(NC(=O)c2ccncc2)cc1 (stereo not drawn)	KCNK3 inh -9.99 | KCNK3 confirm 121.3 | KCNK3 uninduced inactive
CCOc1ccc(NC(=S)N(CCc2c(C)[nH]c3ccc(C)cc23)Cc2cccnc2)cc1	KCNK3 inh -9.86 | KCNK3 confirm 92.0 | KCNK3 uninduced 0.144
Cc1ccccc1Sc1c(C#N)c(-c2ccccc2)nn1C	KCNK3 inh -12, KCNK9 block -8.6 | KCNK9 block conf 42% | Kir2-1 spec inactive | HEK293 Tl ctr 50% | KCNK3 confirm 123 | KCNK3 uninduced 0.13
CN(c1ccccc1)S(=O)(=O)c1cccc2ccccc12	KCNK3 inh -10, KCNK9 block -9 | KCNK9 block conf 39% | Kir2-1 spec inactive | HEK293 Tl ctr 30% | KCNK3 confirm 113 | KCNK3 uninduced inactive
COc1ccc2nc(SCC(=O)Nc3ccc4[nH]c(=O)[nH]c4c3)[nH]c2c1	none (no result: KCNQ1 pot, KCNQ1 block, hERG rescue, KCNK9 block, Kir21 inh)
